The values below come from the array DNA melting data of Ke et al. (doi:10.1101/2024.01.08.574731).

Data set [1] can be described thus: melting temperature; fluorescence melt of hairpins on a sequencing array, two-state fit, raised by 9.35 °C to match UV melts. Conditions: sodium 0.088 M. An outline of the steps: (§1)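 In 50 mM Na-HEPES pH 8.0 containing 25 mM NaCl, hairpins from the library on a sequenced MiSeq flow cell were imaged for Cy3 fluorescence at 2.5 °C steps up to 60 °C, with Cy3 and quencher oligos annealed. After normalisation to pre-quench Cy3 and to control constructs, two-state fits with bootstrapping gave melting temperature and folding enthalpy. Four replicates were combined by inverse-variance weighting, and fitted temperatures were shifted up by 9.35 °C to match UV melts.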

Data set [2] in a line: folding enthalpy; higher = less favourable; fluorescence melt of hairpins on a sequencing array, two-state fit. Particulars: sodium 0.088 M. An outline of the steps: as §1

As for GGTTTGGGAAACTGAACC ((((..(....)..)))), the Tm in data set [1] was 35.1 °C. Further, in data set [2], the folding enthalpy is -29.2 kcal/mol.
Regarding GCGAGCTGTCGC ((((....)))), the Tm in data set [1] was determined as 48.8 °C. The folding enthalpy in data set [2] is -17.8 kcal/mol.
On to GTCTCCGAAAGGAGCGAC ((((((....)))..))), for which the Tm in data set [1] stood at 53.9 °C. Further, the folding enthalpy in data set [2] was -16.1 kcal/mol.
Taken in the same sequence, the figures for GCTAATCCGAAAGGAAGC (((..(((....)))))) were 33.1 °C and -16.5 kcal/mol.
On the same counts, the results for GGATACCCGAAAGGGTCC (((..(((....)))))) are 31.9 °C and -10.4 kcal/mol.
On to GTATAAGAAATTATAC ((((((....)))))), for which the Tm in data set [1] came out at 29.6 °C. The folding enthalpy in data set [2] was -14.5 kcal/mol.
On the same counts, the results for GGTTGAGGAAACTCGACC (((.(((....))).))) are 51.5 °C and -44.2 kcal/mol.
For GGCATCGAAAGATGTGCC ((((((....)))..))), the Tm in data set [1] is 46.4 °C. Besides, the folding enthalpy in data set [2] was -17.8 kcal/mol.
On the same counts, the results for GCGGTCTCCGC ((((...)))) are 56.3 °C and -29.1 kcal/mol.
In the case of GCTATCGAAAGATGAAGC ((((((....)))..))), the Tm in data set [1] came to 32.8 °C. Also, in data set [2], the folding enthalpy was -16.2 kcal/mol.
Taken in the same sequence, the figures for GACACAGGAAACTGTGCC (.(((((....))))).) were 45 °C and -14.9 kcal/mol.
Taken in the same sequence, the figures for GGGTGCGAAAGCACACCC ((((((....)))..))) were 58.3 °C and -10.4 kcal/mol.
In the case of GTGGTCGGAAACGGTCAC (((..((....))..))), the Tm in data set [1] was determined as 44.2 °C. Moreover, the folding enthalpy in data set [2] was -23 kcal/mol.
Turning to CGGCCGGAAACGGGCCG ((((((....))).))), in data set [1], the Tm amounted to 66.9 °C. Moreover, the folding enthalpy in data set [2] is -20 kcal/mol.
For GGAGCGCGAAAGCGTCC (((.(((....)))))), in data set [1], the Tm was 52.1 °C. In addition, the folding enthalpy in data set [2] is -13.9 kcal/mol.
For the sequence GCACCAGGAAACCAGTGC ((((..(....)..)))), in data set [1], the Tm came to 39 °C. Also, in data set [2], the folding enthalpy is -30.5 kcal/mol.
On the same counts, the results for CGGGACGGAAACGTACCG (((.(((....))).))) are 62.4 °C and -42.1 kcal/mol.
For GCTGCCGAAAGGCCAAGC ((((((....)))..))), the Tm in data set [1] was determined as 46.3 °C. Moreover, in data set [2], the folding enthalpy was -15.5 kcal/mol.
Taken in the same sequence, the figures for GATCGCGGAAACGCGGTC ((.((((....)))).)) were 62.8 °C and -22.8 kcal/mol.
Turning to GCCAATACGAAAGTAGGC (((..(((....)))))), the Tm in data set [1] was 44.2 °C. The folding enthalpy in data set [2] is -25.6 kcal/mol.
On to GCGTAGCGAAAGCTTTGC ((..(((....)))..)), for which the Tm in data set [1] came to 42.9 °C. The folding enthalpy in data set [2] was -7.28 kcal/mol.
On the same counts, the results for GATCCTGGGGAGGATC ((((((....)))))) are 51 °C and -36.8 kcal/mol.
Taken in the same sequence, the figures for GATCTTAGCAAGATC ((((((...)))))) were 46.2 °C and -31.9 kcal/mol.
In the case of GATCAGGGGCTGATC ((((((...)))))), in data set [1], the Tm came out at 47.5 °C. For the same sequence, in data set [2], the folding enthalpy is -27.4 kcal/mol.
Take GTGTATACGAAAGTACAC (((..(((....)))))): in data set [1], the Tm amounted to 41.1 °C. For the same sequence, the folding enthalpy in data set [2] is -23.2 kcal/mol.
For the sequence GATCGAATCTCGATC ((((((...)))))), the Tm in data set [1] came out at 51 °C. The folding enthalpy in data set [2] was -38.2 kcal/mol.
On the same counts, the results for GCTTGGCGAAAGCATAGC (((..((....))..))) are 46.2 °C and -20.3 kcal/mol.
On the same counts, the results for GGCATTGGAAACAACGCC (((.(((....))).))) are 44.6 °C and -34.4 kcal/mol.
Taken in the same sequence, the figures for GATCCGACATCGGATC ((((((....)))))) were 55.8 °C and -46.8 kcal/mol.
As for GATCCCAGATGGGATC ((((((....)))))), in data set [1], the Tm was 57.6 °C. Moreover, the folding enthalpy in data set [2] was -34.1 kcal/mol.
In the case of GGGCACGGAAACGCGCCC ((((.((....)).)))), the Tm in data set [1] was found to be 64.3 °C. In data set [2], the folding enthalpy is -44 kcal/mol.
Turning to CGGTCGGAAACGAAACCG ((((((....)))..))), the Tm in data set [1] stood at 43.3 °C. Besides, the folding enthalpy in data set [2] was -28.4 kcal/mol.
On the same counts, the results for GATCCTCACTAGGATC ((((((....)))))) are 51.7 °C and -35.1 kcal/mol.
In the case of GACACTACGAAAGTAGTC (((..(((....)))))), in data set [1], the Tm is 32.4 °C. Also, the folding enthalpy in data set [2] was -10.3 kcal/mol.
GCGGGCGAAAGCCGCCGC ((((((....)))..))): the Tm in data set [1] is 61.7 °C. Also, the folding enthalpy in data set [2] is -11.3 kcal/mol.
On the same counts, the results for GCTTACGAAAGTAACAGC ((((((....)))..))) are 37 °C and -16.2 kcal/mol.
Taken in the same sequence, the figures for GATCGGCATGCCGATC ((((((....)))))) were 67.4 °C and -44.7 kcal/mol.
